SKN-1 block: suppressors of acrylamide-induced Pgst-4::GFP reporter in worms, primary screen, SKN-1 inhibitor project, whole organism, uHTS, GFP/RFP fluorescence ratio, strain VP596. C. elegans VP596 Pgst-4::GFP/RFP ratio, 24 h. inhibition, % at 21.8 µM. actives 0.49% (n = 360,000). AID 624304, 2012;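 active means interference check ratio from 0.5 to 1.5 plus GFP to RFP signal ratio inhibition reaching or exceeding a fixed threshold, cut at about 30% in these data, passing the limit was not always enough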
TbMetRS inhib: T. brucei MetRS inhibitors, primary screen, biochemical, luminescence. methionyl-tRNA synthetase (Trypanosoma brucei brucei). purified T. brucei MetRS, ATP depletion, Kinase-Glo luminescence. inhibition, % at 11.9 µM. actives 0.4% (n = 360,000). AID 624268, 2012;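 active means inhibition above a per-plate cutoff of the control wells' mean inhibition plus 3 SD, cut at about 5.5% in these data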
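Dosing: 11.9 µM single point; system: parasite MetRS enzyme; technique: luminescence of leftover ATP; times: 15 min enzyme-compound preincubation, 2 h reaction, 10 min detection, 25 °C; replicates: each compound tested once; read-out basis: percent inhibition relative to median high and low control wells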
Arr AP2 block: inhibitors of beta-arrestin/AP2 binding, primary screen, biochemical, GPCR trafficking, flow cytometry. beta-arrestin 1 C-terminal peptide binding to AP2 beta2-adaptin appendage (human). FITC-arrestin peptide / GST-AP2 beads; AP2 beta2 appendage carries R879A mutation. inhibition, % at 10 µM. actives 0.31% (n = 340,000). AID 504490, 2011;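 active means inhibition above a set limit, near 3 SD of compounds lacking own fluorescence, cut at about 54% in these data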
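System: GST-tagged AP2 beta2-adaptin appendage (R879A) on 4 µm glutathione beads / Reagent: FITC-arrestin peptide, 50 nM / Detection: HyperCyt-sampled flow cytometry, FL1 channel, ex 488/em 535 nm / Timing: 12 min plus 1 h, RT / Buffer or medium: PBS plus Tween 20 (0.05%) and BSA (0.1%)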
Rin1 Abl inh: inhibitors of Rin1-Abl protein binding, primary screen, biochemical, TR-FRET. Tyrosine-protein kinase ABL1 (Homo sapiens) + Ras and Rab interactor 1 (Homo sapiens), …. inhibition, % at 7.35 µM. actives 0.4% (n = 360,000); in the data active means inhibition above about 5%, passing the limit was not always enough
MT1-MMP act inh: blockers of MT1-MMP proenzyme processing, primary screen, HT1080 RFP-PRO-GFP cells, GFP/RFP fluorescence. Matrix metalloproteinase-14 (Homo sapiens), P50281. GFP/RFP ratio fluorescence, overnight; percent of plate control window, DMSO zero. GFP/RFP ratio change, % at 20 µM. actives 0.061% (n = 360,000). AID 651647, 2012;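 active means GFP/RFP ratio change of at least 30% with cell ATP level not reduced by more than half and red fluorescence within 50% of control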
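Material: RFP-PRO-GFP reporter HT1080 cells. Dosing: single-point 20 µM compound, 1% DMSO. Controls: DMSO and RFP-L50D-GFP cell wells. Timing: cells overnight before dosing, compound overnight, 37 °C, 5% CO2. Measure: GFP/RFP fluorescence ratio.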
Rin1 Abl conf: Rin1-Abl binding inhibitor retest, confirmation, biochemical, TR-FRET | shares compounds with Rin1 Abl inh | purified proteins | inhibition, % at 7.35 µM | actives 49% (n = 1,300) | AID 602124, 2011
GFP quench: GFP fluorescence inhibitors and quenchers, artefact control for Rin1-Abl interaction inhibitor project, biochemical; shares compounds with Rin1 Abl inh; inhibitors/quenchers counterscreen; inhibition, % at 6.75 µM; actives 8.5% (n = 1,300); AID 602125, 2011;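 further: ABL1-eGFP fusion protein alone without its partner RIN1-SBP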
GFP quench DR: GFP fluorescence inhibitors and quenchers, dose response, artefact control for Rin1-Abl interaction inhibitor project, biochemical; shares compounds with Rin1 Abl inh; IC50, µM; AID 602182, 2012; GFP fluorescence interference/quenching counterscreen; 230 tested, under 10 active; call rule not given here;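 further: ABL1-eGFP fusion protein alone without its RIN1 binding partner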
Numbers stand for hits. Most compounds without a hit are left out; they make up all but 1.6% or so of the library. Unless noted, no stated cut-off is given here; in the data, active means inhibition above about 6.5%; inactive means the rest.

`CCOC(=O)[C@]12CCC=C1N(Cc1ccc(Cl)cc1Cl)C(=O)[C@H](CC(=O)NCc1cccs1)C2` gave SKN-1 block inactive, TbMetRS inhib inactive and MT1-MMP act inh inactive.
CN(C)c1ccc(-c2ccnc3c2CC(C)(C(=O)NCC2CCOCC2)O3)cc1 (stereo not given) was read as SKN-1 block inactive, TbMetRS inhib inactive, Rin1 Abl inh inactive and MT1-MMP act inh inactive.
Screening COC(=O)C1=C(C)N(C)C(=O)NC1c1cc2c(cc1[N+](=O)[O-])OCO2 (stereo not given) returned SKN-1 block inactive, TbMetRS inhib inactive, Arr AP2 block inactive, Rin1 Abl inh 15.4, MT1-MMP act inh inactive, Rin1 Abl conf 11.1 and GFP quench inactive.
For Cc1cccc(NC(=O)NCc2ccc3c(c2)cc(C)n3C)c1 the results were SKN-1 block 48.8, TbMetRS inhib inactive, Arr AP2 block inactive, Rin1 Abl inh 7.8, MT1-MMP act inh inactive, Rin1 Abl conf inactive and GFP quench inactive.
Screening COc1ccc(Br)cc1CN(C)C(=O)c1ccccc1OCc1c(C)noc1C returned SKN-1 block inactive, TbMetRS inhib inactive, Arr AP2 block inactive, Rin1 Abl inh 9.0, MT1-MMP act inh inactive, Rin1 Abl conf inactive and GFP quench inactive.
For NS(=O)(=O)c1ccc(N=Nc2ccc(O)c3ncccc23)cc1 the results were SKN-1 block inactive, TbMetRS inhib inactive, Arr AP2 block inactive, Rin1 Abl inh 11.3, MT1-MMP act inh inactive, Rin1 Abl conf inactive and GFP quench 12.7.
Screening CCOc1ncccc1C(=O)OC(C)C(=O)Nc1ccc(N2CCOCC2)cc1 (stereo not given) returned SKN-1 block inactive, TbMetRS inhib inactive, Arr AP2 block inactive, Rin1 Abl inh inactive and MT1-MMP act inh inactive.
`CCC(C(=O)c1ccc(O)cc1)c1ccccc1` (stereo not given) gave SKN-1 block inactive, TbMetRS inhib inactive, Arr AP2 block inactive, Rin1 Abl inh inactive and MT1-MMP act inh inactive.
For Cc1cc2c(cc1C)-c1nnnn1C(N1CCCCC1)C(=O)N2 (stereo not given) the results were SKN-1 block inactive, TbMetRS inhib inactive and MT1-MMP act inh inactive.
For Cc1cccc(N=Nc2ccc(O)c3ncccc23)c1 the results were SKN-1 block inactive, TbMetRS inhib inactive, Arr AP2 block inactive, Rin1 Abl inh 6.9, MT1-MMP act inh inactive, Rin1 Abl conf 6.5 and GFP quench inactive.
`CN(CCc1ccccc1)C(=O)c1ccc(NC(=O)Cc2cccc(NC(=O)C3CCN(C(=O)C4CCCC4)CC3)c2)cc1` gave SKN-1 block inactive, TbMetRS inhib inactive, Arr AP2 block inactive, Rin1 Abl inh 12.2, MT1-MMP act inh inactive, Rin1 Abl conf 15.5 and GFP quench inactive.
Screening Cc1ccc(NC2C(=O)NC(=O)NC2=O)cc1 returned SKN-1 block inactive, TbMetRS inhib inactive, Arr AP2 block inactive, Rin1 Abl inh 17.0, MT1-MMP act inh inactive, Rin1 Abl conf 15.8 and GFP quench inactive.
CCOCc1nnc(NC(=O)c2c(OC)cccc2OC)s1 was read as SKN-1 block inactive, TbMetRS inhib inactive, Arr AP2 block inactive, Rin1 Abl inh 21.7, MT1-MMP act inh inactive, Rin1 Abl conf 24.4, GFP quench inactive and GFP quench DR inactive.
Screening CN(C)C1(CNC(=O)c2cccc(S(=O)(=O)NCc3ccccc3)c2)CCCCC1 returned SKN-1 block inactive, TbMetRS inhib inactive, Arr AP2 block inactive, Rin1 Abl inh inactive and MT1-MMP act inh inactive.
Cc1ccc(C)c(OCCCNC2CCCC2)c1C was read as SKN-1 block inactive, TbMetRS inhib inactive, Arr AP2 block inactive, Rin1 Abl inh 13, MT1-MMP act inh inactive, Rin1 Abl conf inactive and GFP quench inactive.
Screening CC(=O)c1ccc2c(c1)C1C=CCC1C(c1ccc(S(=O)(=O)N3CCOCC3)cc1)N2 (stereo not given) returned SKN-1 block inactive, TbMetRS inhib inactive, Rin1 Abl inh inactive and MT1-MMP act inh inactive.
Screening COc1cc2cc(CN(CCc3ccccc3C)C(=S)NCCCN(C)C)c(=O)[nH]c2cc1OC returned SKN-1 block inactive, TbMetRS inhib inactive, Arr AP2 block inactive, Rin1 Abl inh inactive and MT1-MMP act inh inactive.
`Cc1ccc(SC[C@H](C)CN2CCC(NC(=O)OCc3ccccc3)CCC2=O)cc1` (stereo not given in full) gave SKN-1 block inactive, TbMetRS inhib inactive and MT1-MMP act inh inactive.
O=C(NN=c1c(=O)c2ccccc2c1=O)c1ccccc1 was read as SKN-1 block inactive, TbMetRS inhib inactive, Arr AP2 block inactive, Rin1 Abl inh 23.4, MT1-MMP act inh inactive, Rin1 Abl conf 29.4, GFP quench inactive and GFP quench DR inactive.
`CCN(CC)c1ccc(N=Cc2ccc(N(CC)CC)cc2O)cc1` gave SKN-1 block inactive, TbMetRS inhib inactive, Arr AP2 block inactive, Rin1 Abl inh 11, MT1-MMP act inh inactive, Rin1 Abl conf inactive and GFP quench inactive.
CCOc1ccc(NS(=O)(=O)c2ccc(NS(C)(=O)=O)cc2)cc1 was read as SKN-1 block inactive, TbMetRS inhib inactive, Arr AP2 block inactive, Rin1 Abl inh inactive and MT1-MMP act inh inactive.
`COc1ccc(N2CCN(C(=O)CCCn3c(=O)[nH]c4ccsc4c3=O)CC2)cc1` gave SKN-1 block inactive, TbMetRS inhib inactive, Arr AP2 block inactive, Rin1 Abl inh inactive and MT1-MMP act inh inactive.
O=C1CCCC(O)=C1N=Nc1ccc(C(=O)O)cc1 was read as SKN-1 block inactive, TbMetRS inhib inactive, Arr AP2 block inactive, Rin1 Abl inh 6.7, MT1-MMP act inh inactive, Rin1 Abl conf inactive and GFP quench inactive.

From PubChem BioAssay
